The structures appear in SMILES notation. Active and inactive are the calls of the source. The calls are words filed in the database; no cut-off is given here. Where only a bound is given, the exact number is not on record here.

In general, IC50 refers to the concentration at which inhibition is half-maximal. In general, IC80 refers to the point of the concentration-response curve where the effect stands at 80%.

Experiment [1] addresses T1, Prostaglandin G/H synthase 1 (Mus musculus, UniProt P22437).
T1 sequence (P22437 whole entry): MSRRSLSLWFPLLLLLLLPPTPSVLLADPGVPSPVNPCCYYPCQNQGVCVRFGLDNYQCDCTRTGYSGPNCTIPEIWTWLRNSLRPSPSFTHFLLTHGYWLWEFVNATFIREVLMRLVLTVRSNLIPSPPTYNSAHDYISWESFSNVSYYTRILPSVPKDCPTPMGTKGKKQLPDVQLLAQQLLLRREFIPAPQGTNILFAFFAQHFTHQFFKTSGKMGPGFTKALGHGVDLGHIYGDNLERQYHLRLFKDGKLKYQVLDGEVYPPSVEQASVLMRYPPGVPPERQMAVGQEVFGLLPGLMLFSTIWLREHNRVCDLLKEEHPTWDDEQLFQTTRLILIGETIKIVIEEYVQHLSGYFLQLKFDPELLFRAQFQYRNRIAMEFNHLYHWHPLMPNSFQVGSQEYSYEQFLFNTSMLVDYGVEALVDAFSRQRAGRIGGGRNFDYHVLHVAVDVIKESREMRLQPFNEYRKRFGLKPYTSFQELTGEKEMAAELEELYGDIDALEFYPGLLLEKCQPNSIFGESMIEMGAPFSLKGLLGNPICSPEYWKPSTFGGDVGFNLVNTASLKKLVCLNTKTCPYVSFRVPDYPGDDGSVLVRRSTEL
The experiment can be described thus: Inhibition of arachidonic acid-induced COX1 activity in mouse J774 cells assessed as decrease in PGE2 levels incubated for 15 mins prior to arachidonic acid-challenge measured after 30 mins by RIA. Type of experiment: cell-based. The method, boiled down:
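Cells were in DMEM with 10% FBS and adhered for 2 h at 37 °C. They were pretreated with compound (10 µM; 0.1-1 µM where inhibition exceeded 50%) for 15 min, then given 15 µM arachidonic acid for 30 min at 37 °C. Supernatant PGE2 was measured by RIA. Triplicate wells were used and the mean of three experiments reported. IC50 came from a variable-slope sigmoidal fit.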

Experiment [2] deals with Aorta. The experiment in a line: Vasorelaxant activity in Wistar rat endothelium-removed thoracic aortic rings assessed as reduction of KCl-induced vasoconstriction at 0.001 uM to 10 uM treated after KCl-challenge relative to control. Type of experiment: functional. The procedure, abridged:
(§1)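 Thoracic aortic rings from male Wistar rats (250-350 g), endothelium removed by rubbing; removal confirmed as <10% relaxation to ACh 10 µM in KCl 30 mM-contracted rings. Rings contracted with KCl 30 mM; at plateau, 3-fold increasing compound concentrations (1 nM-10 µM) added. Isometric tension recorded. Emax given as % of KCl tone; pIC50 as -log molar concentration halving that tone. 6-10 experiments; also run with ODQ 1 µM.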

In experiment [3] the test system is Rattus norvegicus. The experiment can be described thus: Antiinflammatory activity in Sprague-Dawley/Wistar rat assessed as decrease in carrageenan-induced paw edema at 40 mg/kg, po administered 3 hrs 30 mins after carrageenan-challenge measured after 60 mins (reference value: 2.48 +/- 0.06 mL). Type of experiment: functional. In general terms: In the carrageenan paw model, swelling and tenderness develop within hours.

The target of experiment [4] is Prostaglandin G/H synthase 1 (Homo sapiens, UniProt P23219). The experiment can be described thus: Inhibition of COX1 in human whole blood assessed as reduction in TXB2 generation. The procedure, abridged: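 Clotting assay in whole blood from three healthy volunteers with no NSAID for 2 weeks. Compounds in DMSO were added at 0.1-300 µM final. Blood clotted in glass tubes at 37 °C for 1 h. Serum TXB2 was measured by RIA as a reflection of platelet COX-1 activity driven by endogenous thrombin.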

The subject of experiment [5] is Rattus norvegicus. The experiment in a line: Antiinflammatory activity in Sprague-Dawley/Wistar rat assessed as decrease in carrageenan-induced hyperalgesia at 40 mg/kg, po administered 4 hrs after carrageenan-challenge measured after 30 mins (reference value: 34.8 +/- 3.0 g). Type of experiment: functional.
The species named for experiment [6] is Bos taurus. The experiment can be described thus: (§2) Inhibition of interleukin 1 beta-induced glycosaminoglycan release in bovine articular cartilage of metacarpophalangeal joints of feet treated 48 hrs after interleukin 1beta-challenge by DMB colorimetric assay. The format is functional. The procedure, abridged:
(§3)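 Bovine metacarpophalangeal cartilage slices (about 100 mg per well) were cultured in serum-free DMEM at 37 °C, 5% CO2, with medium changed on days 1 and 2. On day 3 the slices were challenged with IL-1β 30 ng/mL plus compound for 48 h. GAG release was measured by the DMB (Farndale) assay and expressed as % of IL-1β alone, n = 3. EC50 is given with 95% CI.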

Experiment [7] in a line: as §2. Type of experiment: functional, Bos taurus. The procedure, abridged: as §3
In experiment [8] the test system is Mus musculus. The experiment in a line: Antinociceptive activity in po dosed Swiss albino mouse assessed as reduction in number of acetic acid-induced writhing counted 5 mins after acetic acid challenge counted for 10 mins. The format is functional. The following applies: read-out: MED. The method, boiled down:
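Male Swiss albino mice (23-25 g) dosed orally, then given 0.6% acetic acid (10 mL/kg) ip. Stretching movements counted for 10 min, starting 5 min after the acetic acid. Control group received CMC. At least 7 mice/group; mean ± SEM, ANOVA with Fisher's PLSD.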

Experiment [9] relates to Rattus norvegicus. The experiment can be described thus: Antiinflammatory activity in Sprague-Dawley/Wistar rat assessed as decrease in carrageenan-induced hyperalgesia at 40 mg/kg, po administered 4 hrs after carrageenan-challenge measured after 120 mins (reference value: 31.4 +/- 3.7 g). The format is functional.
The subject of experiment [10] is Rattus norvegicus. The experiment in a line: Antiinflammatory activity in Sprague-Dawley/Wistar rat assessed as decrease in carrageenan-induced paw edema at 20 mg/kg, po administered 3 hrs 30 mins after carrageenan-challenge measured after 60 mins (reference value: 2.48 +/- 0.06 mL). The format is functional.
The subject of experiment [11] is Rattus norvegicus. The experiment can be described thus: Antiinflammatory activity in Sprague-Dawley/Wistar osteoarthritis model rat assessed as decrease in monoiodoacetate-induced hyperalgesia at 20 mg/kg, po bid for 14 days administered from day of monoiodoacetate-challenge followed by additional compound treatment after 30 mins […] by paw pressure test (reference value: 30.4 +/- 3.1 g). Type of experiment: functional.

In experiment [12] the test system is Rattus norvegicus. The experiment can be described thus: Antiinflammatory activity in Sprague-Dawley/Wistar rat assessed as decrease in carrageenan-induced hyperalgesia at 40 mg/kg, po administered 4 hrs after carrageenan-challenge measured after 60 mins (reference value: 33.9 +/- 3.7 g). Type of experiment: functional.
The subject of experiment [13] is Rattus norvegicus. The experiment in a line: Antiinflammatory activity in Sprague-Dawley/Wistar rat assessed as decrease in carrageenan-induced hyperalgesia at 20 mg/kg, po administered 4 hrs after carrageenan-challenge measured after 120 mins (reference value: 31.4 +/- 3.7 g). Type of experiment: functional.
For experiment [14], the system named is Rattus norvegicus. The experiment can be described thus: Antiinflammatory activity in Sprague-Dawley/Wistar rat assessed as decrease in carrageenan-induced hyperalgesia at 20 mg/kg, po administered 4 hrs after carrageenan-challenge measured after 30 mins (reference value: 34.8 +/- 3.0 g). Type of experiment: functional.
The test system of experiment [15] is Rattus norvegicus. The experiment can be described thus: Antiinflammatory activity in Sprague-Dawley/Wistar rat assessed as decrease in carrageenan-induced hyperalgesia at 20 mg/kg, po administered 4 hrs after carrageenan-challenge measured after 60 mins (reference value: 33.9 +/- 3.7 g). The format is functional.
The test system of experiment [16] is Rattus norvegicus. The experiment can be described thus: Antiinflammatory activity in Sprague-Dawley/Wistar osteoarthritis model rat assessed as decrease in monoiodoacetate-induced hyperalgesia at 20 mg/kg, po bid for 14 days administered from day of monoiodoacetate-challenge […] post by paw pressure test (reference value: 32.6 +/- 2.9 g). The format is functional.

Experiment [17] has as its target T2, Prostaglandin G/H synthase 2 (Homo sapiens) (UniProt P35354).
T2 sequence (whole entry): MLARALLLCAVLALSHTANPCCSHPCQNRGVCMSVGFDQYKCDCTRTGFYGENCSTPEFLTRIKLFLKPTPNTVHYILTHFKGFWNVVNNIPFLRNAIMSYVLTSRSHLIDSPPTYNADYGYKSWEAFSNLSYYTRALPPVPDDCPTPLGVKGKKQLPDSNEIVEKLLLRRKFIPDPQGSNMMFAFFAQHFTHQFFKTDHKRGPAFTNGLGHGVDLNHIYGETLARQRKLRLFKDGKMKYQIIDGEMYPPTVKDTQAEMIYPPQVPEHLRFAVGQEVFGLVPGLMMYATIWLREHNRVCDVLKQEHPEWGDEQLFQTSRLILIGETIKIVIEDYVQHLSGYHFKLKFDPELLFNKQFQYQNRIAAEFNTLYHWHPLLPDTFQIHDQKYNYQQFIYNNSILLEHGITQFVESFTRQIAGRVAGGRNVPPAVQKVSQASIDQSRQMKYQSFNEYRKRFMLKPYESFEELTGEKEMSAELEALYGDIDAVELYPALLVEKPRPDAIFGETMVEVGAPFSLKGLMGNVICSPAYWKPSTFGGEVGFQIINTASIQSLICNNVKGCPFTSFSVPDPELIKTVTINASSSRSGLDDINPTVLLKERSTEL
The experiment in a line: Inhibition of COX2 in human whole blood assessed as reduction in LPS-induced PGE2 generation pre-treated prior to LPS-challenge. The procedure, abridged:
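Heparinized whole blood came from three healthy volunteers pretreated with aspirin 300 mg 48 h before sampling to suppress platelet COX-1. Compounds in DMSO were added at 0.1-300 µM final. Blood was incubated with LPS 10 µg/mL for 24 h at 37 °C. Plasma PGE2 was measured by RIA.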

Experiment [18] addresses T3, Prostaglandin G/H synthase 2 (Mus musculus, UniProt Q05769).
T3 sequence (Q05769 whole entry): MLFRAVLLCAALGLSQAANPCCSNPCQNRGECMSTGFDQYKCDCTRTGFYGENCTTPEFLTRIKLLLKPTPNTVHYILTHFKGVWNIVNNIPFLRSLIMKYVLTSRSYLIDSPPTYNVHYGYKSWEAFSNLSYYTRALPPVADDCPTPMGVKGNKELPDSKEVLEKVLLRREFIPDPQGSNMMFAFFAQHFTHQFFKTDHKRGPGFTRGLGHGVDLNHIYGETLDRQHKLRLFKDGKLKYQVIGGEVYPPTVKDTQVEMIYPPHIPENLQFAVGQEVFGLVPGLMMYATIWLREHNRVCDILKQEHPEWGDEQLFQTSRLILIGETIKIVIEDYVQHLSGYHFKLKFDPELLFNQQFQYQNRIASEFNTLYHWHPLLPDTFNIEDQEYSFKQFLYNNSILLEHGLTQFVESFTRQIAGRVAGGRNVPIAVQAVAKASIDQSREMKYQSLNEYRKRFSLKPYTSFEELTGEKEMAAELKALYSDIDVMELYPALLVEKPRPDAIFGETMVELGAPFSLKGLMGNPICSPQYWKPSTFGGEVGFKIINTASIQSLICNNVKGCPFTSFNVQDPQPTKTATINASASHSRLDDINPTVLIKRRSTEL
The experiment can be described thus: Inhibition of Escherichia coli lipopolysaccharide-induced COX2 activity in mouse J774 cells assessed as decrease in PGE2 levels after 24 hrs by RIA. Type of experiment: cell-based. The method, boiled down: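 Adhered cells in DMEM/10% FBS were stimulated with E. coli LPS 10 µg/mL for 24 h with compound present at 0.01-10 µM. Supernatant PGE2 was measured by RIA. IC50 came from a variable-slope sigmoidal fit.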

The test system of experiment [19] is J774. The experiment in a line: Selectivity index, ratio of IC50 for COX1 in mouse J774 cells […]. Type of experiment: cell-based.
Experiment [20] concerns Aorta. The experiment in a line: Vasorelaxant activity in Wistar rat endothelium-removed thoracic aortic rings assessed as reduction of KCl-induced vasoconstriction at 0.001 uM to 10 uM treated after KCl-challenge in presence of guanylate cyclase inhibitor 1H-[1,2,4]-oxadiazolo[4,3-a]quinoxalin-1-one. The format is functional, tissue-based. The method, boiled down:
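Endothelium-denuded aortic rings from male Wistar rats (250-350 g) were preincubated with ODQ 1 µM. Rings were contracted with KCl 30 mM, then given 3-fold increasing concentrations from 1 nM to 10 µM. Emax is the % relaxation of KCl tone. pIC50 was calculated when efficacy reached 50%, from 6-10 experiments.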

Experiment [21] concerns Aorta. The experiment in a line: Vasorelaxant activity in Wistar rat endothelium-removed thoracic aortic rings assessed as reduction of KCl-induced vasoconstriction treated after KCl-challenge. Type of experiment: functional, tissue-based. The procedure, abridged: as §1

Sequence of Prostaglandin G/H synthase 1 (Homo sapiens, UniProt P23219) (P23219 whole entry): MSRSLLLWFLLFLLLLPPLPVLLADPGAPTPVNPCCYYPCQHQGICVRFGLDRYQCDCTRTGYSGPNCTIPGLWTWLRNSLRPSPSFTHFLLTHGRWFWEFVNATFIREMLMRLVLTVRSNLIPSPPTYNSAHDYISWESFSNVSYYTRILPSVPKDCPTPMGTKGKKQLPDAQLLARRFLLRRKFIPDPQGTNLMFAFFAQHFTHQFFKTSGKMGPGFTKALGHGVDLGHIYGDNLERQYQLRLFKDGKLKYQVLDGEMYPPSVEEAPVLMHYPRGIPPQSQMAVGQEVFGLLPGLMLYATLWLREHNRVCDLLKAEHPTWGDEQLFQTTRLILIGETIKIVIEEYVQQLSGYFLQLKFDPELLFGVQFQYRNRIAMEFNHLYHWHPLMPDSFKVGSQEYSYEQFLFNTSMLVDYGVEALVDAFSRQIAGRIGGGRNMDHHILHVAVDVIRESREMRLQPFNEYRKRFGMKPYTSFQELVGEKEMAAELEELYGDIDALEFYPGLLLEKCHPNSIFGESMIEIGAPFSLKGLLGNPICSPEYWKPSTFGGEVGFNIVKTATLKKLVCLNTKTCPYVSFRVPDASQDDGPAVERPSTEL

With `Cc1c(CCOCCO)cc(-c2ccc(S(C)(=O)=O)cc2)n1-c1ccc(F)cc1`, the IC50 in [1] was over 10 µM; in experiment [4], 20 µM; in experiment [7], 33 µM. Moreover, in [2], the Emax result is “inactive”. For the same compound, the Activity in experiment [3] worked out at 1.95 mL; in experiment [5], 57.2 g; in [9] it was 47.6 g; in [10], 2.01 mL; in [11] it was 51.2 g; in experiment [12], 58.3 g. Also, the Activity is reported as 38.3 g in [13], 46.8 g in [14], 38.7 g in [15] and 49.7 g in experiment [16]. Further, the IC80 is 37.1 µM in [4] and 2.31 µM in experiment [17]. The inhibition result in experiment [4], in experiment [6] and in experiment [17] was “Dose-dependent effect” in each case. For the same compound, the minimal effective dose in experiment [8] is 40 mg/kg.

Take `Cc1c(CCOCCO[N+](=O)[O-])cc(-c2ccc(S(C)(=O)=O)cc2)n1-c1cccc(F)c1`: the values for the IC50 in experiment [1], in [18] and in experiment [21] were over 10 µM, 0.027 µM and 4.79 µM, respectively. For the same compound, the Activity amounted to 2.08 mL in experiment [3]; 47.3 g in [5]; 34.3 g in experiment [9]; 2.16 mL in [10]; 41 g in experiment [12]; 35.2 g in experiment [13]. In addition, the Activity in [14] is reported as 43.9 g; in experiment [15], 40.7 g. The Ratio IC50 in [19] is over 357. For the same compound, the outcome in [20] was inactive. Moreover, in [8], the minimal effective dose came to 40 mg/kg. Also, the pIC50 result in experiment [21] was “Dose-dependent effect”.

The record behind these values is ChEMBL document CHEMBL2331234, “Novel analgesic/anti-inflammatory agents: 1,5-diarylpyrrole nitrooxyalkyl ethers and related compounds as cyclooxygenase-2 inhibiting nitric oxide donors” (J Med Chem, 2013).
